Laboratory results: ChEMBL document CHEMBL4229530, “5-Adamantan thiadiazole-based thiazolidinones as antimicrobial agents. Design, synthesis, molecular docking and evaluation” (2018)
Values after ≈ are worked out from the molar mass of the structure shown.

Experiments:
Enterobacter cloacae = experiment: Antibacterial activity against Enterobacter cloacae after 24 hrs by INT dye based microdilution assay; type: functional
Method in brief: (§1)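 Broth microdilution in tryptic soy broth: overnight bacterial culture adjusted to 1×10^5 CFU/mL, 1.0×10^4 CFU per well; compounds dissolved in 5% DMSO, tested at 0.001-1.0 mg/ml; 24 h at 37°C. Streptomycin and ampicillin as positive controls, 5% DMSO as negative control; duplicate, repeated three times.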

Trichoderma viride = experiment: Antifungal activity against Trichoderma viride IAM 5061 after 72 hrs by serial dilution assay; type: functional; settings: IAM 5061, 72 h
Method in brief: (§2)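 Modified microdilution: fungal spores washed off malt agar with sterile 0.85% saline plus 0.1% Tween 80, adjusted to about 1.0×10^5 per 100 µL well. Compounds in 5% DMSO (0.001-1.0 mg/ml) in malt broth; 72 h at 28°C on rotary shaker (160 rpm). MIC is lowest concentration without visible growth under binocular microscope. Bifonazole and ketoconazole controls (1-3500 µg/mL); three independent experiments in duplicate.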

Pseudomonas aeruginosa [1] = experiment: Antibacterial activity against Pseudomonas aeruginosa ATCC 27853 after 24 hrs by INT dye based microdilution assay; type: functional; settings: ATCC 27853, 24 h; method in brief: as §1
Pseudomonas aeruginosa [2] = experiment: Antibacterial activity against drug-resistant Pseudomonas aeruginosa after 24 hrs by INT dye based microdilution assay; type: functional
Method in brief: (§3)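 Broth microdilution in tryptic soy broth. Overnight culture adjusted to 1×10^5 CFU/mL, giving 1.0×10^4 CFU per well. Compounds dissolved in 5% DMSO and tested at 0.001-1.0 mg/ml. Plates incubated 24 h at 37°C. INT (0.2 mg/mL) then added, with 30 min at 37°C. Duplicate, repeated three times.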

Staphylococcus aureus [3] = experiment: Antibacterial activity against Staphylococcus aureus ATCC 6538 after 24 hrs by INT dye based microdilution assay; type: functional; settings: ATCC 6538, 24 h; method in brief: as §1
Aspergillus fumigatus = experiment: Antifungal activity against Aspergillus fumigatus isolate 1022 after 72 hrs by serial dilution assay; type: functional; settings: isolate 1022, 72 h; method in brief: as §2
Aspergillus versicolor = experiment: Antifungal activity against Aspergillus versicolor ATCC 11730 after 72 hrs by serial dilution assay; type: functional; settings: ATCC 11730, 72 h; method in brief: as §2
Staphylococcus aureus [4] = experiment: Antibacterial activity against methicillin-resistant Staphylococcus aureus after 24 hrs by INT dye based microdilution assay; type: functional; method in brief: as §3
Listeria monocytogenes = experiment: Antibacterial activity against Listeria monocytogenes NCTC 7973 after 24 hrs by INT dye based microdilution assay; type: functional; settings: NCTC 7973, 24 h; method in brief: as §1
Micrococcus flavus = experiment: Antibacterial activity against Micrococcus flavus ATCC 10240 after 24 hrs by INT dye based microdilution assay; type: functional; settings: ATCC 10240, 24 h; method in brief: as §1
Escherichia coli [5] = experiment: Antibacterial activity against drug-resistant Escherichia coli after 24 hrs by INT dye based microdilution assay; type: functional; method in brief: as §3
Salmonella typhimurium = experiment: Antibacterial activity against Salmonella typhimurium ATCC 13311 after 24 hrs by INT dye based microdilution assay; type: functional, Salmonella enterica subsp. enterica serovar Typhimurium; settings: Salmonella enterica, ATCC 13311, 24 h; method in brief: as §1
Aspergillus ochraceus = experiment: Antifungal activity against Aspergillus ochraceus ATCC 12066 after 72 hrs by serial dilution assay; type: functional; settings: ATCC 12066, 72 h; method in brief: as §2
Penicillium ochrochloron = experiment: Antifungal activity against Penicillium ochrochloron ATCC 9112 after 72 hrs by serial dilution assay; type: functional; settings: ATCC 9112, 72 h; method in brief: as §2
Penicillium verrucosum = experiment: Antifungal activity against Penicillium cyclopium var verucosum after 72 hrs by serial dilution assay; type: functional; method in brief: as §2
Bacillus cereus = experiment: Antibacterial activity against Bacillus cereus after 24 hrs by INT dye based microdilution assay; type: functional; method in brief: as §1
Aspergillus niger = experiment: Antifungal activity against Aspergillus niger ATCC 6275 after 72 hrs by serial dilution assay; type: functional; settings: ATCC 6275, 72 h; method in brief: as §2
Talaromyces funiculosus = experiment: Antifungal activity against Penicillium funiculosum ATCC 36839 after 72 hrs by serial dilution assay; type: functional; settings: ATCC 36839, 72 h; method in brief: as §2
Escherichia coli [6] = experiment: Antibacterial activity against Escherichia coli ATCC 35210 after 24 hrs by INT dye based microdilution assay; type: functional; settings: ATCC 35210, 24 h; method in brief: as §1

SMILES | MIC (Enterobacter cloacae) [µM] | MIC (Trichoderma viride) [µM] | MIC (Pseudomonas aeruginosa [1]) [µM] | MIC (Pseudomonas aeruginosa [2]) [µM] | MIC (Staphylococcus aureus [3]) [µM] | MIC (Aspergillus fumigatus) [µM] | MIC (Aspergillus versicolor) [µM] | MIC (Staphylococcus aureus [4]) [µM] | MIC (Listeria monocytogenes) [µM] | MIC (Micrococcus flavus) [µM] | MIC (Escherichia coli [5]) [µM] | MIC (Salmonella typhimurium) [µM] | MIC (Aspergillus ochraceus) [µM] | MIC (Penicillium ochrochloron) [µM] | MIC (Penicillium verrucosum) [µM] | MIC (Bacillus cereus) [µM] | MIC (Aspergillus niger) [µM] | MIC (Talaromyces funiculosus) [µM] | MIC (Escherichia coli [6]) [µM]
O=C1N/C(=N\c2nnc(C34CC5CC(CC(C5)C3)C4)s2)S/C1=C/c1cccc(Cl)c1Cl | 244 (≈ 120 µg/mL) | 163 (≈ 80.1 µg/mL) | 122 (≈ 60 µg/mL) | 183 (≈ 90 µg/mL) | 0.244 (≈ 0.12 µg/mL) | 163 (≈ 80.1 µg/mL) | 163 (≈ 80.1 µg/mL) | 0.183 (≈ 0.09 µg/mL) | 244 (≈ 120 µg/mL) | 244 (≈ 120 µg/mL) | 0.183 (≈ 0.09 µg/mL) | 122 (≈ 60 µg/mL) | 163 (≈ 80.1 µg/mL) | 163 (≈ 80.1 µg/mL) | 0.163 (≈ 0.0801 µg/mL) | 244 (≈ 120 µg/mL) | 163 (≈ 80.1 µg/mL) | 326 (≈ 160 µg/mL) | 0.244 (≈ 0.12 µg/mL)
Cc1ccc(/C=C2/S/C(=N/c3nnc(C45CC6CC(CC(C6)C4)C5)s3)NC2=O)cc1 | 115 (≈ 50 µg/mL) | 367 (≈ 160 µg/mL) | 115 (≈ 50 µg/mL) | 115 (≈ 50.1 µg/mL) | 0.115 (≈ 0.05 µg/mL) | 367 (≈ 160 µg/mL) | 183 (≈ 79.9 µg/mL) | 0.115 (≈ 0.0501 µg/mL) | 59.3 (≈ 25.9 µg/mL) | 115 (≈ 50 µg/mL) | 0.115 (≈ 0.0501 µg/mL) | 59.3 (≈ 25.9 µg/mL) | 183 (≈ 79.9 µg/mL) | 183 (≈ 79.9 µg/mL) | 0.183 (≈ 0.0801 µg/mL) | 115 (≈ 50 µg/mL) | 183 (≈ 79.9 µg/mL) | 183 (≈ 79.9 µg/mL) | 0.115 (≈ 0.05 µg/mL)
COc1ccc(/C=C2/S/C(=N/c3nnc(C45CC6CC(CC(C6)C4)C5)s3)NC2=O)cc1 | 99.5 (≈ 45 µg/mL) | 179 (≈ 81 µg/mL) | 99.5 (≈ 45 µg/mL) | 111 (≈ 50.1 µg/mL) | 0.0448 (≈ 0.0203 µg/mL) | 99.8 (≈ 45.2 µg/mL) | 99.8 (≈ 45.2 µg/mL) | 0.111 (≈ 0.0501 µg/mL) | 44.8 (≈ 20.3 µg/mL) | 99.5 (≈ 45 µg/mL) | 0.0553 (≈ 0.025 µg/mL) | 44.8 (≈ 20.3 µg/mL) | 99.8 (≈ 45.2 µg/mL) | 99.8 (≈ 45.2 µg/mL) | 0.0998 (≈ 0.0452 µg/mL) | 99.5 (≈ 45 µg/mL) | 179 (≈ 81 µg/mL) | 99.8 (≈ 45.2 µg/mL) | 0.0995 (≈ 0.045 µg/mL)
O=C1N/C(=N\c2nnc(C34CC5CC(CC(C5)C3)C4)s2)S/C1=C/c1c(Cl)cccc1Cl | 21.4 (≈ 10.5 µg/mL) | 122 (≈ 60 µg/mL) | 40.7 (≈ 20 µg/mL) | 61.1 (≈ 30 µg/mL) | 0.0407 (≈ 0.02 µg/mL) | 61 (≈ 30 µg/mL) | 61 (≈ 30 µg/mL) | 0.0611 (≈ 0.03 µg/mL) | 21.4 (≈ 10.5 µg/mL) | 40.7 (≈ 20 µg/mL) | 0.0305 (≈ 0.015 µg/mL) | 40.7 (≈ 20 µg/mL) | 92 (≈ 45.2 µg/mL) | 61 (≈ 30 µg/mL) | 0.122 (≈ 0.06 µg/mL) | 40.7 (≈ 20 µg/mL) | 61 (≈ 30 µg/mL) | 61 (≈ 30 µg/mL) | 0.0407 (≈ 0.02 µg/mL)
O=C1N/C(=N\c2nnc(C34CC5CC(CC(C5)C3)C4)s2)S/C1=C/c1ccc(F)cc1 | 148 (≈ 65 µg/mL) | 182 (≈ 80.2 µg/mL) | 295 (≈ 130 µg/mL) | 295 (≈ 130 µg/mL) | 0.147 (≈ 0.065 µg/mL) | 90.9 (≈ 40 µg/mL) | 90.9 (≈ 40 µg/mL) | 0.295 (≈ 0.13 µg/mL) | 295 (≈ 130 µg/mL) | 295 (≈ 130 µg/mL) | 0.295 (≈ 0.13 µg/mL) | 295 (≈ 130 µg/mL) | 90.9 (≈ 40 µg/mL) | 90.9 (≈ 40 µg/mL) | 0.182 (≈ 0.0801 µg/mL) | 295 (≈ 130 µg/mL) | 182 (≈ 80.2 µg/mL) | 90.9 (≈ 40 µg/mL) | 0.295 (≈ 0.13 µg/mL)
CC1(C)S[C@@H]2[C@H](NC(=O)[C@H](N)c3ccccc3)C(=O)N2[C@H]1C(=O)O [AMPICILLIN] | 248 (≈ 86.7 µg/mL) | – | 744 (≈ 260 µg/mL) | 1240 (≈ 433 µg/mL) | 0.248 (≈ 0.0867 µg/mL) | – | – | – | 372 (≈ 130 µg/mL) | 248 (≈ 86.7 µg/mL) | 1.24 (≈ 0.433 µg/mL) | 248 (≈ 86.7 µg/mL) | – | – | – | 248 (≈ 86.7 µg/mL) | – | – | 0.372 (≈ 0.13 µg/mL)
CN[C@@H]1[C@H](O[C@H]2[C@H](O[C@H]3[C@H](O)[C@@H](O)[C@H](N=C(N)N)[C@@H](O)[C@@H]3N=C(N)N)O[C@@H](C)[C@]2(O)C=O)O[C@@H](CO)[C@H](O)[C@H]1O [STREPTOMYCIN] | 43 (≈ 25 µg/mL) | – | 172 (≈ 100 µg/mL) | 129 (≈ 75 µg/mL) | 0.172 (≈ 0.1 µg/mL) | – | – | 0.258 (≈ 0.15 µg/mL) | 258 (≈ 150 µg/mL) | 86 (≈ 50 µg/mL) | 0.258 (≈ 0.15 µg/mL) | 172 (≈ 100 µg/mL) | – | – | – | 43 (≈ 25 µg/mL) | – | – | 0.172 (≈ 0.1 µg/mL)
